Assay results published in ChEMBL document CHEMBL4251630, “Hydroxymethyl bioisosteres of phenolic GluN2B-selective NMDA receptor antagonists: Design, synthesis and pharmacological evaluation” (Eur J Med Chem, 2018).

Key:
[1] = molecular target: T1, Sigma intracellular receptor 2 (Rattus norvegicus, UniProt Q5U3Y7); experiment: Displacement of [3H]-di-o-tolylguanidine from sigma-2 receptor in rat liver membranes incubated for 120 mins measured for 5 mins by scintillation counting method; assay type: cell membranes, Membrane
T1 sequence (Q5U3Y7 whole entry): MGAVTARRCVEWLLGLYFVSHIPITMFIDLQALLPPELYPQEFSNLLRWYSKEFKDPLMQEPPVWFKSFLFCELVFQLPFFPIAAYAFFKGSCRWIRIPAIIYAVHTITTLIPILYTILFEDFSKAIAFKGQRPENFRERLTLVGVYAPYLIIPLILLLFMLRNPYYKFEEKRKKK

[2] = molecular target: T2, Glutamate receptor ionotropic, NMDA 2B (Homo sapiens, UniProt Q13224); experiment: Displacement of [3H]Ifenprodil from GluN2B receptor (unknown origin) expressed in mouse L(tk-) cell membranes incubated for 120 mins measured for 5 mins by scintillation counting method
T2 sequence (Q13224 whole entry): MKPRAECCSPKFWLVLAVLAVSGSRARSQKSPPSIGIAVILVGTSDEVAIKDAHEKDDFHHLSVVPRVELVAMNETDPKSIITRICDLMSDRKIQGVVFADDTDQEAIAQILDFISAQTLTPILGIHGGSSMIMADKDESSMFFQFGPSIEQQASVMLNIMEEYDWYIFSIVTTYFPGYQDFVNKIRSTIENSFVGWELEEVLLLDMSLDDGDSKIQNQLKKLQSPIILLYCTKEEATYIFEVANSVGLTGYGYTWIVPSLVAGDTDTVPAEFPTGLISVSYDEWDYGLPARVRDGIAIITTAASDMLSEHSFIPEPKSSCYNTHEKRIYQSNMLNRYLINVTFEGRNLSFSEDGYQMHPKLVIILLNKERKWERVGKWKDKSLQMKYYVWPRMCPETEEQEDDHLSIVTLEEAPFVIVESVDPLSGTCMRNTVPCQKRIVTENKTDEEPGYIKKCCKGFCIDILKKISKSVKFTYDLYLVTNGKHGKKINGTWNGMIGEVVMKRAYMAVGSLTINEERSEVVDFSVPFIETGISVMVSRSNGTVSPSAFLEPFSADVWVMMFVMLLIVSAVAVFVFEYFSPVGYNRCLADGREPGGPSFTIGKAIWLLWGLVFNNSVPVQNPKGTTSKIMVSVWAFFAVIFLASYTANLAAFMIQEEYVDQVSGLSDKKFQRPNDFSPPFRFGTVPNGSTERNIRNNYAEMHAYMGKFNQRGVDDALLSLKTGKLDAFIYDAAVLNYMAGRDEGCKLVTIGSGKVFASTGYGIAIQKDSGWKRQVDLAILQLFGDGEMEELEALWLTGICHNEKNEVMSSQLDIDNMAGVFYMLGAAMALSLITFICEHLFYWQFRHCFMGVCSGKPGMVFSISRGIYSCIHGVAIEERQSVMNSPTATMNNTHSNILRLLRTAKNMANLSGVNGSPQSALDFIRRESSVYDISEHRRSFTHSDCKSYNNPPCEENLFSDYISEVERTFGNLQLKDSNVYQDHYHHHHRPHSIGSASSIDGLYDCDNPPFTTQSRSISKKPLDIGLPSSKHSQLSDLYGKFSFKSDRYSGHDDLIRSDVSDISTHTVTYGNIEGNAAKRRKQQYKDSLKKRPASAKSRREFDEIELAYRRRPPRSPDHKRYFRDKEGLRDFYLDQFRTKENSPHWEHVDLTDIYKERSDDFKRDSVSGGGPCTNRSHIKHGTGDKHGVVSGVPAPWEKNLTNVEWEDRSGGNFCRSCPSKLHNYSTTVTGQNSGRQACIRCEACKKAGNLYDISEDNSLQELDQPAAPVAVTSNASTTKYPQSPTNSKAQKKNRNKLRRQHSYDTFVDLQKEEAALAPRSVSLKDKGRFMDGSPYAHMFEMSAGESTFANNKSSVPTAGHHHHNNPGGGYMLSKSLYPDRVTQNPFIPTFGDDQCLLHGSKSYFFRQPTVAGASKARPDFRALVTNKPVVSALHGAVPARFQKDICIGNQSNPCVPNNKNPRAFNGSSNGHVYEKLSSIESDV

[3] = Selectivity ratio of Ki for sigma-1 receptor in guinea pig brain cortex membranes to Ki for GluN2B receptor (unknown origin) expressed in mouse L(tk-) cell membranes; assay type: cell-based
[4] = molecular target: Sigma non-opioid intracellular receptor 1 (Cavia porcellus, UniProt Q60492); experiment: Displacement of [3H]-(+)-pentazocine from sigma-1 receptor in guinea pig brain cortex membranes incubated for 120 mins measured for 5 mins by scintillation counting method; assay type: cell membranes
Chain of Sigma non-opioid intracellular receptor 1 (Q60492 whole entry): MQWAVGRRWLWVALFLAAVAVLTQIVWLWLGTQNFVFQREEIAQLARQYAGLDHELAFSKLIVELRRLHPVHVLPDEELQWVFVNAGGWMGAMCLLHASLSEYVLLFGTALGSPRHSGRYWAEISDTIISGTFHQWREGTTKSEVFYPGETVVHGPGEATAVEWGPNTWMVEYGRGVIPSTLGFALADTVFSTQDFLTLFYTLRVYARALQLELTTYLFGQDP

[5] = (§1) Antagonist activity at GluN2B/GluN1a receptor (unknown origin) expressed in mouse L(tk-) cells assessed as cytoprotection against glycine/(S)-glutamate-induced cell death preincubated for 30 mins followed by glycine/(S)-glutamate addition measured after 6 hrs by LDH assay; assay type: cell-based; settings: Homo sapiens, LTK
Method in brief: (§2)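 L(tk-) cells co-expressing GluN1a/GluN2B (1:5), dexamethasone-induced. Wells blocked with DMEM/1 % BSA. Cells preincubated with test compound at 5 concentrations (e.g. 4 x 10-5 to 10-9 mol/L), in at least triplicate, 30 min at 37 °C. Glutamate/glycine (20 µM each, solution) then added for 6 h at 37 °C. Supernatant LDH measured by diaphorase/lactate/NAD+/INT mix, 45 min at 37 °C, absorbance 485 nm. (S)-ketamine 4 x 10-5 mol/L was the positive control.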

Homo sapiens = organism: Homo sapiens; experiment: as §1; assay type: cell-based; method in brief: as §2
[6] = Selectivity ratio of Ki for sigma-2 receptor in rat liver membranes to Ki for GluN2B receptor (unknown origin) expressed in mouse L(tk-) cell membranes; assay type: cell-based
Sus scrofa = organism: Sus scrofa; experiment: Displacement of [3H]-(+)-MK-801 from NMDA receptor PCP binding site in pig brain cortex membranes at 1 uM incubated for 120 mins measured for 5 mins by scintillation counting method relative to control; assay type: cell membranes
Method in brief: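 Pig brain cortex membranes, about 100 µg protein, with 2 nM [3H]-(+)-MK-801 in 5 mM TRIS/1 mM EDTA, pH 7.5, at rt for 120 min. Test compound at 1 µM, in duplicate. Non-specific binding defined with 10 µM unlabeled (+)-MK-801. Filtration on polyethylenimine-soaked filtermats, then [3H] scintillation counting for 5 min per well. Value given as % inhibition of radioligand binding.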

[7] = molecular target: T2, Glutamate receptor ionotropic, NMDA 2B; experiment: Displacement of [3H]Ifenprodil from GluN2B receptor (unknown origin) expressed in mouse L(tk-) cell membranes
Method in brief: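 Dexamethasone-induced (4 µM, with 4 µM ketamine, 24 h) GluN1a/GluN2B L(tk-) cell membranes, about 20 µg protein. […] Filtration and 5-min [3H] counting. Ki by Cheng-Prusoff (Kd 7.6 nM). Mean ± SEM of three experiments, or a single run for weak binders.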

SMILES	Ki [1]	Ki [2]	Ki [4]	inhibition (Sus scrofa)	Ki [7]	Ratio Ki [3]	IC50 [5]	inhibition (Homo sapiens)	Ratio Ki [6]
COc1ccc2c(c1)CC[C@@H](NCCCc1ccccc1)C[C@H]2O (relative stereo)					0.016 µM				
OCc1ccc2c(c1)CCC(NCCCCc1ccccc1)CC2 (stereo not drawn)	0.271 µM	0.186 µM	0.041 µM	0%		4	> 100 µM		
CC(C(O)c1ccc(O)cc1)N1CCC(Cc2ccccc2)CC1 (stereo not drawn) [IFENPRODIL]							0.59 µM		

The next lines start with results.

Ki [1]	Ki [2]	Ki [4]	inhibition (Sus scrofa)	Ki [7]	SMILES	Ratio Ki [3]	IC50 [5]	inhibition (Homo sapiens)	Ratio Ki [6]
0.592 µM	0.101 µM	0.565 µM	0%		OCc1ccc2c(c1)CCC(NCCCc1ccccc1)CC2 (stereo not drawn)	5 to 6	5.2 µM	Dose-dependent effect	5 to 6
	0.173 µM				C[C@@H](CN1CCC(Cc2ccccc2)CC1)[C@@H](O)c1ccc(O)cc1		0.018 µM		
0.032 µM		0.123 µM	0%	0.028 µM	Oc1ccc2c(c1)CCC(NCCCc1ccccc1)CC2 (stereo not drawn)		25 µM		
0.096 µM		0.211 µM	25%	0.021 µM	Oc1ccc2c(c1)CCC(NCCCCc1ccccc1)CC2 (stereo not drawn)		3 µM		
